High-throughput results deposited in PubChem BioAssay by Broad Institute.
An excerpt weighted towards active compounds, which were near 2.2% of everything screened.
DENV2 CPE: inhibitors of DENV2 cytopathic effect. CPE inhibition, % at 9.99 µM. actives 1.7% (n = 350,000). AID 651640. DENV2-infected cells, cytopathic effect rescue, plate reader; in the data active = CPE inhibition above about 20%, passing the limit was not always enough; inconclusive = no clear call, values can overlap the other calls; tested in BHK-21 cells;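 note: 0% = median of neutral control wells and 100% = median of positive control wells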
Statin myotox sup: suppression of simvastatin myotoxicity; C2C12 myotubes + simvastatin, ATP luminescence, 48 h; scaled: DMSO 0, geranylgeraniol control 100; actives 0.78% (n = 330,000); rescue of ATP level, % at 7.49 µM;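 active = mean ATP rescue above about 67%, or every replicate alone reaching that limit, limit read from the data, passing the limit was not always enough; inconclusive = no clear call, values can overlap the other calls; inactive = mean under the limit and some replicate under it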;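 note: myotubes were challenged with 10 µM simvastatin during compound exposure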
E-sel inducer: E-selectin induction on HUVECs; P16581; HUVEC E-selectin immunofluorescence imaging; normalized: neutral wells 0, TNF-alpha wells 100; activation, % at 7.58 µM; actives 0.37% (n = 260,000); AID 686992;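 active = mean E-selectin-positive cell signal at least 10% of the positive control, reached in at least 60% of replicates, without over 20% cell loss; inconclusive = no rule given, readout overlaps actives, possibly toxicity-flagged; inactive = the rest, including those meeting only one limit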
Target sequence (P16581 whole entry, looked up): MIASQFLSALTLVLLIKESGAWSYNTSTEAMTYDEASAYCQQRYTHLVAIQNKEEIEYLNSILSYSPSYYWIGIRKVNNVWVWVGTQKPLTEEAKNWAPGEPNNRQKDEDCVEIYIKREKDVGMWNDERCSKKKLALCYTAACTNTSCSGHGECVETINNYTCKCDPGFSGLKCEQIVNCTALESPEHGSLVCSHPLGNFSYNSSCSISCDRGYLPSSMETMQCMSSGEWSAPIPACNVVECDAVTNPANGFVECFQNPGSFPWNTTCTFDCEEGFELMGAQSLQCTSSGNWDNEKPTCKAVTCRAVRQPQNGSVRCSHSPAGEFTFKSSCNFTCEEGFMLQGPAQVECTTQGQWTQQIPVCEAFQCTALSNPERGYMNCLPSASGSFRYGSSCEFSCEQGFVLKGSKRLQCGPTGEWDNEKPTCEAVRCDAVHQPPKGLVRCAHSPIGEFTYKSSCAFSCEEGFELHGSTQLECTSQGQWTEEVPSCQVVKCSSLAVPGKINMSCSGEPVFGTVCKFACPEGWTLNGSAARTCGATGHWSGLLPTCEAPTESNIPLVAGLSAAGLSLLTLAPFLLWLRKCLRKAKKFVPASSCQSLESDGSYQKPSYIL
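Assay system: HUVEC primary endothelial cells. Input: 3,000 HUVEC seeded per well. Doses: one compound dose added by pin transfer. Read-out basis: % PE-positive cells. Benchmarks: TNF-alpha high, DMSO low. Detection: immunofluorescence imaging. Buffer or medium: EGM-2, gelatin.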
* hit, by the source's call; ? = inconclusive; . = no result given.

SMILES | DENV2 CPE | Statin myotox sup | E-sel inducer
COc1ccccc1NC(=O)N[C@@H]1CC[C@H](CCNC(=O)Cc2ccccn2)O[C@H]1CO | 0 | 5 | 0
O=C(C[C@H]1CC[C@@H](NC(=O)C2CCC2)[C@@H](CO)O1)NCC1CC1 | 10 | -2 | 0
Cn1c(C(=O)N/N=C/c2ccccc2)cc2ccccc21 | 88* | 0 | .
O=C(Nc1ccc2c(c1)OCO2)c1ccc2nc[nH]c2c1 | . | 86* | .
c1ccc(CCNCCCOc2cccc3ccccc23)cc1 | 35* | -14 | .
CCOC(=O)C(CC)n1cnc2c(nnn2-c2ccc(OC)cc2)c1=O (centres undefined) | . | 98* | .
CN(C)C(=O)C[C@@H]1C[C@H]2c3cc(NC(=O)Nc4ccc(C(F)(F)F)cc4)ccc3O[C@H]2[C@@H](CO)O1 | 7 | -10 | 0
C[C@@H]1CN([C@@H](C)CO)C(=O)c2cc(C#CC3CCCCC3)cnc2O[C@H]1CN(C)C(=O)c1ccncc1 | 9 | . | 0
Cc1noc(C)c1NC(=O)N(C)C[C@H]1Oc2ccc(NS(=O)(=O)c3c(C)noc3C)cc2CC(=O)N([C@H](C)CO)C[C@@H]1C | -6 | -3 | 0
CN1C(=O)c2cc(NC(=O)c3cccc(F)c3)ccc2OC[C@H]2O[C@H](CC(=O)O)CC[C@H]21 | 13 | -5 | 0
Cc1ccc(OCC(=O)Nc2ccc(S(=O)(=O)Nc3cc(C)nc(C)n3)cc2)cc1 | 17 | 4 | .
O=C(Nc1ccc2c(c1)OCO2)N[C@H]1CC[C@@H](CCNC(=O)C2CCC2)O[C@@H]1CO | 8 | -5 | -1
COc1ccc(C(N)CCc2ccc(C)o2)cc1 (centres undefined) | . | 137* | .
Cc1cccc(/C=N\Nc2cn[nH]c(=O)c2Cl)c1 | . | 102* | .
COc1ccc(S(=O)(=O)N(C)C[C@@H]2OCCCC[C@@H](C)Oc3ccc(NC(=O)c4ccccc4)cc3C(=O)N([C@H](C)CO)C[C@H]2C)cc1 | 4 | . | 0
COc1ccc(CN(C)C[C@@H]2OCCCC[C@H](C)Oc3ccc(NC(=O)C4CCCCC4)cc3C(=O)N([C@H](C)CO)C[C@@H]2C)cc1 | 0 | . | 0
CCNC(=O)C[C@H]1CC[C@@H]2[C@H](COc3ccc(NC(=O)c4cscn4)cc3C(=O)N2C)O1 | 7 | 3 | 0
CCCNC(=O)[C@@H]1[C@@H](CO)[C@@H]2Cn3c(ccc(-c4ccncc4)c3=O)[C@H]1N2Cc1ccccc1F | -6 | -20 | 0
CNC(=O)C[C@@H]1CC[C@@H]2[C@@H](COc3ccc(NC(=O)c4ccc(OC)cc4)cc3C(=O)N2C)O1 | 6 | -2 | 0
COc1cccc(C(=O)Nc2ccc3c(c2)C(=O)N(C)C[C@H](OC)[C@@H](C)CN(C(C)=O)[C@@H](C)CO3)c1 | -11 | 5 | 0
O=C(Nn1c(-c2ccncc2)nc2ccccc2c1=O)c1ccccc1Br | -3 | . | 114*
C[C@@H]1CN([C@@H](C)CO)C(=O)c2cc(NC(=O)Nc3cccc4ccccc34)ccc2O[C@@H](C)CCCCO[C@@H]1CN(C)S(=O)(=O)c1cn(C)cn1 | 6 | . | 0
O=C(N[C@H]1CC[C@@H](CCNS(=O)(=O)c2ccc(F)cc2)O[C@H]1CO)c1cccnc1 | 0 | -3 | -2
COCc1cccc(-c2csc(C(O)c3ccc(F)c(F)c3)n2)c1 (centres undefined) | -4 | 18 | 0
CNC[C@@H]1Oc2c(NC(=O)Nc3ccc(F)cc3)cccc2C(=O)N([C@@H](C)CO)C[C@H]1C | -5 | -2 | -2
SMILES | DENV2 CPE | Statin myotox sup | E-sel inducer
Cc1cc(Cl)ccc1OC(C)C(=O)Nc1cccc(S(=O)(=O)N2CCOCC2)c1 (centres undefined) | 0 | 3 | 0
CCCC#Cc1cnc2c(c1)C(=O)N([C@@H](C)CO)C[C@H](C)[C@H](CN(C)C(=O)c1ccc3c(c1)OCO3)O2 | -3 | 9 | 1
O=C(Nc1nnc(-c2ccco2)o1)c1ccc(S(=O)(=O)N2CCCC2)cc1 | 5 | . | .
O=C(Nc1cccc(-c2nc3ccccc3[nH]2)c1)c1cccc(NC(=O)c2ccco2)c1 | . | -83 | .
Cc1cnc(NC(=O)C2CC(=O)N(c3cccc(Cl)c3)C2)s1 (centres undefined) | 33* | -143 | 0
C[C@@H]1CCCCO[C@@H](CN(C)C(=O)c2ccccc2)[C@@H](C)CN([C@@H](C)CO)C(=O)c2cc(NS(=O)(=O)c3ccc(F)cc3)ccc2O1 | 121* | . | 0
COc1ccc(-c2nnc3ccc(SCC(=O)N4CCOCC4)nn23)cc1 | ? | -2 | 0
Cc1noc(C)c1S(=O)(=O)N(C)C[C@H]1OCCCC[C@@H](C)Oc2ccc(NC(=O)CCCCCC(=O)Nc3ccccc3N)cc2C(=O)N([C@@H](C)CO)C[C@@H]1C | . | . | 0
COCC(=O)Nc1ccc2c(c1)C(=O)N(C)C[C@H](OC)[C@H](C)CN(Cc1ccccc1OC)[C@@H](C)CO2 | -1 | -10 | 0
CC(C)COc1ccc(-c2nn(-c3ccccc3)cc2CO)cc1 | -4 | -35 | .
COc1ccc(CN(C)C[C@H]2Oc3c(NS(=O)(=O)c4ccc(C)cc4)cccc3C(=O)N([C@H](C)CO)C[C@@H]2C)cc1 | 31* | -1 | 0
C[C@@H]1CN([C@H](C)CO)C(=O)c2cccc(NC(=O)C3CCCCC3)c2O[C@@H]1CN(C)S(=O)(=O)c1ccc(Cl)cc1 | 8 | -38 | -8
C/C=C/c1ccc2c(c1)O[C@H](CN(C)S(=O)(=O)c1ccc(C)cc1)[C@H](C)CN([C@H](C)CO)S2(=O)=O | 20* | -11 | 0
Cc1ccc(S(=O)(=O)N[C@@H]2C=C[C@@H](CC(=O)N3CCN(c4ccccc4)CC3)O[C@H]2CO)cc1 | 9 | 1 | 0
O=C(C[C@H]1CC[C@@H]2[C@H](COC[C@H](O)CN2Cc2cccc(C(F)(F)F)c2)O1)NCCc1ccccc1 | 15 | 9 | 0
Brc1ccc(-c2ccccc2)cc1 | 62* | 9 | .
CCCn1c(SCC(=O)c2ccc(OC)c(OC)c2)nc2c1c(=O)n(C)c(=O)n2C | . | 130* | .
C[C@@H]1CN([C@@H](C)CO)C(=O)c2cc(NS(=O)(=O)c3ccc(Cl)cc3)ccc2O[C@@H](C)CCCCO[C@@H]1CN(C)Cc1ccc(C(=O)O)cc1 | -4 | . | 1
C[C@H]1CN([C@@H](C)CO)C(=O)c2cc(NC(=O)NC3CCCCC3)ccc2O[C@@H]1CN(C)S(=O)(=O)c1ccccc1 | -9 | -7 | 0
COc1ccc(O[C@H]2C=C[C@@H](c3ccccc3)O[C@@H]2CO/N=C(\C)CCN2CCCCc3nc(C)c(C)cc32)cc1 | 36* | . | 2
C[C@H](CO)N1C[C@H](C)[C@@H](CN(C)C(=O)Nc2ccc(C(F)(F)F)cc2)Oc2ncc(-c3ccc(C#N)cc3)cc2C1=O | 6 | -14 | -1
CC(=O)N1[C@H](CO)[C@H](c2ccccc2)C12CN(C(=O)c1ccc3c(c1)OCO3)C2 | 1 | . | 0
COc1ccc(NC(=O)/C=C/c2cccc(Br)c2)cn1 | 9 | -3 | .
CCS(=O)(=O)Nc1ccc2c(c1)C(=O)N(C)[C@@H]1CC[C@@H](CC(=O)NCc3ccccc3F)O[C@@H]1CO2 | 0 | -4 | 0
CCN(CC(=O)Nc1c(F)cccc1F)C(=O)c1ccc(COc2ccccc2)cc1 | 89* | -2 | .
O=[N+]([O-])c1c(NCCCO)cc(N2CCCCCC2)c2nonc12 | 37* | -3 | 0
CC(=O)N1[C@@H]2Cn3c(ccc(-c4ccccc4F)c3=O)[C@H]1[C@@H](C(=O)NC1CCC1)[C@@H]2CO | ? | 26 | 0
CC1CCN(CC(O)COc2ccc(OCC(O)CN3CCC(C)CC3)cc2)CC1 (centres undefined) | -2 | -5 | .
Cc1ccc(/C=N/Nc2nc(N3CCOCC3)nc(N3CCOCC3)n2)o1 | -4 | . | 0
